FGF22 binding-1: shifts melting point of recombinant human FGF22 | Q9HCT0 | recombinant FGF22 thermal shift, SYPRO orange fluorescence; percent of sucrose octasulfate shift, DMSO zero | activity (Tm shift, normalised), % at 9.99 µM | 340,000 tested, 1.5% active | AID 651658;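 active = mean Tm shift, scaled 0 neutral to 100 positive control, at about 1.3% or above, every replicate too, limit read from the data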
Target sequence (Q9HCT0 whole entry, looked up): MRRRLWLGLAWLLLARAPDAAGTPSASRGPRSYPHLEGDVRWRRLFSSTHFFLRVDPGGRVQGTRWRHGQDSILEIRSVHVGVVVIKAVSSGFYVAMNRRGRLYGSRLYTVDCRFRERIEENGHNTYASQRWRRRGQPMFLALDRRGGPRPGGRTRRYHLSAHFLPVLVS
miR122 inh: miR-122 inhibition in Huh7 cells; Huh7 miR-122 Renilla luciferase sensor, 48 h; neutral wells = 0, positive control = 100; activation (reporter increase), % at 12.5 µM; 340,000 tested, 0.3% active; AID 602342;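 active = mean replicate activation score at least 90 and every replicate individually at or above 90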;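 note: higher luciferase means less miR-122 activity so hits act as miR-122 inhibitors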
SIRT5 block: sirtuin-5 (human) deacylase inhibition. Purified SirT5, succinyl-peptide AMC, trypsin-coupled fluorescence. 330,000 tested, 1.1% active. inhibition, % at 15 µM. AID 652115; in the data active = inhibition above about 15%
Target sequence (Q9NXA8 whole entry, looked up): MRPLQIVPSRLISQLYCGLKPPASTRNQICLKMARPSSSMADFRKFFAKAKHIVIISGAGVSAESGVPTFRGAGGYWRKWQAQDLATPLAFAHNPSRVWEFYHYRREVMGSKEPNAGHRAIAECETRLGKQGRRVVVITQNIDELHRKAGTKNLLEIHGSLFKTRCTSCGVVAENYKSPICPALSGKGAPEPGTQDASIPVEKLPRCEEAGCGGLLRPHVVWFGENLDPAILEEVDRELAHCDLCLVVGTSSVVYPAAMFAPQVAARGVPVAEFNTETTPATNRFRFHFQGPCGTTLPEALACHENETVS
E-selectin induc: E-selectin induction on HUVECs; P16581; HUVEC E-selectin immunofluorescence imaging; normalized: neutral wells 0, TNF-alpha wells 100; activation, % at 7.58 µM; 260,000 tested, 0.37% active; AID 686992;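 active = mean E-selectin-positive cell signal at least 10% of the positive control, reached in at least 60% of replicates, without over 20% cell loss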
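Assay system: HUVEC, human umbilical vein endothelial cells / Amount: 3,000 HUVEC/well / Controls: TNF-alpha positive control, DMSO neutral control / Compound dosing: single concentration / Medium: EGM-2 over gelatin coat / Evaluation: percent E-selectin-positive cells / Signal: immunofluorescence imaging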
S100A4 MyoIIA: S100A4-myosin IIA interaction inhibition; P26447; S100A4/TAMRA-MyoIIA peptide fluorescence polarization; inhibition, % at 10.7 µM; 360,000 tested, 0.14% active; AID 652163;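 active = mean inhibition of at least 70% across replicates, with every replicate also reaching that level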
Target sequence (P26447 whole entry, looked up): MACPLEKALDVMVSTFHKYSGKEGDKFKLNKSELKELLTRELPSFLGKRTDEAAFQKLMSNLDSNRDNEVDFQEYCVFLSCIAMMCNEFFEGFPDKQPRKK
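Compound dosing: one dose per compound; test system: human S100A4 monomer with TAMRA-labelled myosin IIA peptide; probe or stimulus: TAMRA-labelled myosin IIA heavy-chain peptide probe, 5 nM; medium: HEPES buffer with Ca2+, pH 7.2; schedule: 5 min incubation before reading; benchmarks: neutral control DMSO, positive control TFP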
FGF22 binding-2: binds human FGF22 shifting its melting temperature; AID 720646; recombinant FGF22 thermal shift, SYPRO orange fluorescence; shares compounds with FGF22 binding-1; 1,000 tested, 2% active; thermal shift activity, °C (ΔTm) at 38 µM;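 active = fitted rise in melting shift crosses a set limit at or below the top valid dose tested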
TSA no protein: compound-only SYPRO artifact for FGF22 binders; 1,000 tested, 2% active; compound-only SYPRO orange thermal shift counter-screen, no protein; AC50, µM (titrated, usually from 38 µM); shares compounds with FGF22 binding-1;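 active = rising signal whose fitted curve reaches the 0.54 level within the top valid dose, showing a melting point, actives reach about 13 µM in these data; inactive = the rest, including activity in the opposite direction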; note: value is where the raw curve crosses a fixed level and not half-maximal
Numbers stand for hits; n = inactive; x = no result shown. Rows were chosen to be rich in hits. Some 2.5% of all compounds tested hit in one or more screens of this group.

SMILES	FGF22 binding-1	miR122 inh	SIRT5 block	E-selectin induc	S100A4 MyoIIA	FGF22 binding-2	TSA no protein
CNC[C@H]1Oc2ccc(NS(=O)(=O)c3cccs3)cc2CC(=O)N([C@@H](C)CO)C[C@H]1C	n	n	n	x	n	x	x
O=S(=O)(NCCCN1CCOCC1)c1ccc(Cl)s1	n	x	n	x	n	x	x
O=C(COc1ccccc1)NCC(=O)NC1CCCCC1	1.9	n	n	n	n	n	n
COc1ccc(S(=O)(=O)N(NC2=NS(=O)(=O)c3ccccc32)C(=O)C(C)C)cc1	2.6	n	n	x	n	n	n
C[C@H](CO)N1C[C@H](C)[C@H](CN(C)Cc2ccc(-c3ccccc3)cc2)Oc2c(NC(=O)C3CCOCC3)cccc2C1=O	n	n	n	n	n	x	x
O=C(O)c1cc2cccc(S(=O)(=O)N3CCCCC3)c2cc1O	1.7	n	x	n	n	n	n
COc1ccc(S(=O)(=O)Nc2ccc(S(=O)(=O)N3CCOCC3)cc2)cc1C	x	n	x	x	x	x	x
CC(=O)Nc1ccc(S(=O)(=O)Nc2nc3ccccc3nc2Nc2cccc(S(N)(=O)=O)c2)cc1	2.0	x	n	n	n	n	n
C[C@H](CO)N1C[C@H](C)[C@@H](CN(C)C(=O)Nc2cccc3ccccc23)Oc2c(NS(C)(=O)=O)cccc2C1=O	1.8	n	n	n	n	n	n
O=C(C[C@@H]1CC[C@H]2[C@@H](COC[C@@H](O)CN2S(=O)(=O)c2cccc(F)c2)O1)Nc1ccc(-c2ccccc2)cc1	n	n	n	n	n	x	x
C/C=C/c1ccc2c(c1)O[C@H](CN(C)C(=O)Nc1cc(F)ccc1F)[C@H](C)CN([C@H](C)CO)S2(=O)=O	1.2	n	n	n	n	n	n
CCC(=O)N1CC2(C1)[C@H](c1ccccc1)[C@H](CO)N2S(=O)(=O)Cc1ccccc1	15.8	x	n	n	n	n	n
Cn1c(C(=O)O)c(CC(=O)Nc2ccccc2F)c2ccccc21	x	n	x	x	x	x	x
O=S(=O)(Nc1cc(S(=O)(=O)N2CCOCC2)ccc1O)c1ccc2c(c1)OCCCO2	n	n	n	n	n	x	x
C[C@@H]1CCCCO[C@@H](CN(C)S(=O)(=O)c2cccs2)[C@H](C)CN([C@H](C)CO)C(=O)c2cc(NS(=O)(=O)c3ccccc3)ccc2O1	n	n	n	n	n	x	x
C=CCC(=O)NC1CC(C)(C)Cc2c1cnn2-c1ccccc1C (centres undefined)	n	x	n	n	n	x	x
C[C@H]1CN([C@@H](C)CO)C(=O)Cc2cc(NC(=O)Nc3ccccc3)ccc2O[C@@H]1CN(C)S(=O)(=O)c1ccc(F)cc1	n	n	n	n	n	x	x
C[C@@H](O)C#Cc1ccc([C@H]2[C@H](CO)N3CCCCN(S(=O)(=O)c4ccccc4)C[C@@H]23)cc1	n	n	n	n	n	x	x
O=C(CCc1c[nH]c2ccccc12)Nc1ccc(Nc2cccnc2)cc1	2.0	x	n	n	n	n	n
C#Cc1ccc([C@H]2C=C(C(=O)Nc3ccccc3)O[C@@H](OCCCCO)C2)cc1	n	x	n	x	n	x	x
O=C(C[C@@H]1CC[C@H]2[C@@H](COC[C@@H](O)CN2Cc2cc(F)ccc2F)O1)NCc1ccc(F)cc1	2.4	n	n	n	n	n	n
C[C@@H]1CN([C@H](C)CO)S(=O)(=O)c2ccc(C3=CCCCC3)cc2O[C@H]1CN(C)C(=O)CN(C)C	1.2	n	n	n	n	n	n
CC(C)NC(=O)Nc1ccc2c(c1)C(=O)N([C@H](C)CO)C[C@H](C)[C@H](CN(C)C(=O)Nc1cccc3ccccc13)O2	18.6	n	n	n	n	n	n
O=c1ccc2cc(S(=O)(=O)Nc3ccc(Br)cc3)ccc2o1	1.4	n	n	x	n	n	n
O=C(C[C@H]1C=C[C@H](NS(=O)(=O)c2ccccc2)[C@H](CO)O1)N1CCN(c2ccccc2)CC1	n	x	n	n	n	x	x
SMILES	FGF22 binding-1	miR122 inh	SIRT5 block	E-selectin induc	S100A4 MyoIIA	FGF22 binding-2	TSA no protein
CC1(c2ccc3ccccc3c2)NC(=O)N(CC(=O)Nc2ncccc2O)C1=O (centres undefined)	1.7	x	n	n	n	n	n
Cc1cccc(NC(=O)NNC(=O)c2cc3ccccc3cc2O)c1C	n	x	n	x	n	x	x
O=C(C[C@H]1C[C@H]2c3cc(NC(=O)c4cccnc4)ccc3O[C@H]2[C@H](CO)O1)NCc1ccccc1	n	n	n	n	n	x	x
O=C(C[C@@H]1C=C[C@H](NC(=O)C2CC2)[C@H](CO)O1)NCc1ccccc1Cl	n	n	n	n	n	x	x
CN1c2ccc(-c3ccccc3)cc2[C@H]2[C@H](CCN2C(=O)c2ccccc2)[C@H]1CO	n	n	x	n	n	x	x
Nc1ccc(O)c(-c2nc3ccccc3s2)c1	x	n	x	x	x	x	x
O=C(Nc1ccc2ccccc2c1)c1ccccc1Cl	n	n	n	n	n	x	x
CCC(C)N(C(=O)COc1ccc(-c2nnco2)cc1)C1CCS(=O)(=O)C1 (centres undefined)	36	n	n	x	n	n	n
Cc1noc(C)c1CSCC(=O)N(C)CC(=O)Nc1ccc(Cl)c(Cl)c1	n	x	n	x	n	x	x
Cc1ccc(S(=O)(=O)Nc2ccc3c(c2)C(=O)N([C@@H](C)CO)C[C@@H](C)[C@@H](CN(C)C)O3)cc1	1.9	n	n	n	n	n	n
Cc1cc(C)cc(C(=O)NCC(=O)N2CCN(c3cccc(Cl)c3)CC2)c1	37	x	n	x	n	n	n
COc1cc(/C=N/NC(=O)c2cccc(NC(=O)c3ccccc3Cl)c2)ccc1O	n	n	n	x	n	x	x
O=C(Nc1cccc(S(=O)(=O)N2CCCCC2)c1)C1=NN(c2ccccc2)C(=O)CC1	1.9	n	n	n	n	n	n

High-throughput results from PubChem BioAssay.
